Format in all cases: functional
The subject of assay [1] is NCI/ADR-RES. Briefly: In vitro cytotoxicity against human MCF-7/Adr breast cancer cell line. The conditions noted are these: read-out: ED50 (the source's name). The method, boiled down:
(§1)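 About 2000 cells/well plated in Dulbecco's MEM/F12 with 10% fetal calf serum. At 24 h the medium was replaced with fresh medium holding varying compound concentrations. After 72 h, proliferation was read by sulforhodamine B staining. ED50 is the concentration reducing cell proliferation by 50%.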

Assay [2] concerns MCF7. The assay is described as follows: In vitro cytotoxicity against human MCF-7 cell line. The conditions noted are these: read-out: ED50 (the source's name). In a few lines: as §1
Assay [3] concerns the target Tubulin alpha chain (Sus scrofa) (UniProt P02550). The assay is described as follows: In vitro effective concentration required to reduce the amount of microtubules assembly by tubulin assay. The method, boiled down: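 Tubulin at 1.5 mg/mL was incubated with varying compound concentrations for 15 min at 37 °C in PEM buffer, pH 6.9 (0.1 M PIPES, 1 mM EGTA, 1 mM MgSO4), with 0.5 mM GTP and 8% DMSO. Microtubules were pelleted by centrifugation for 4 min at 37 °C and 50 000 rpm. Supernatant protein was measured by Bradford, and pellet protein derived from it. ED50 is the concentration reducing microtubules by 50%.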

Assay [4] concerns CCRF-CEM. The assay is described as follows: In vitro cytotoxicity against human CEM cell line. The conditions noted are these: read-out: ED50 (the source's name).
Assay [5] has as its system KB. Briefly: In vitro cytotoxicity against human KB cancer cell line. Particulars: read-out: ED50 (the source's name).

These results are taken from ChEMBL document CHEMBL1148399, “Total synthesis and antitubulin activity of c10 analogues of cryptophycin-24” (2004).

Tubulin alpha chain (Sus scrofa), sequence (P02550 whole entry, looked up): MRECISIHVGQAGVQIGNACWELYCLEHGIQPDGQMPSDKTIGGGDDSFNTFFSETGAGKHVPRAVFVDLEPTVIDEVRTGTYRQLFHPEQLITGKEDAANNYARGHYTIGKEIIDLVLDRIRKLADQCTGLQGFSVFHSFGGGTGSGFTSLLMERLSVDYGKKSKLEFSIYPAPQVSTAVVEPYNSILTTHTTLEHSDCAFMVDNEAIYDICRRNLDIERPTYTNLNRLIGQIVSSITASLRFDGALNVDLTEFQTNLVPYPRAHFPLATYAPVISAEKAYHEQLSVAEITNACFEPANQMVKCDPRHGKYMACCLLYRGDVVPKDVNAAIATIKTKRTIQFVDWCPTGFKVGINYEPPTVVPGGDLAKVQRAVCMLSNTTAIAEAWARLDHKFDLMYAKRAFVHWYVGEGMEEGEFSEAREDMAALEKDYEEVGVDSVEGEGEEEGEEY

On to `CC(C)C[C@@H]1OC(=O)CCNC(=O)[C@@H](Cc2ccccc2)NC(=O)/C=C/C[C@@H]([C@H](C)[C@H]2O[C@@H]2c2ccccc2)OC1=O`, for which the EC50 in assay [1] was 1.57 nM; in assay [2] it was 0.34 nM. In addition, in assay [3], the ED50 turned out to be 13100 nM.

As to `CC(C)C[C@@H]1OC(=O)CCNC(=O)[C@@H](Cc2ccc(Cl)c(Cl)c2)NC(=O)/C=C/C[C@@H]([C@H](C)[C@H]2O[C@@H]2c2ccccc2)OC1=O`, the results for the EC50 in assay [1] and in assay [2] were 3.4 nM and 0.08 nM, respectively. This compound returned an ED50 in assay [3] of 12600 nM.

Take `CC(C)C[C@@H]1OC(=O)CCNC(=O)[C@@H](Cc2cccc(Cl)c2)NC(=O)/C=C/C[C@@H]([C@H](C)[C@H]2O[C@@H]2c2ccccc2)OC1=O`: the figures for the EC50 in assay [1] and in assay [2] were 0.58 nM and 0.05 nM, respectively. In assay [3], this compound had an ED50 of 7200 nM.

With `COc1ccc(C[C@H]2NC(=O)/C=C/C[C@@H]([C@H](C)[C@H]3O[C@@H]3c3ccccc3)OC(=O)[C@H](CC(C)C)OC(=O)CCNC2=O)cc1` [ARENASTATIN A], the EC50 worked out at 0.25 nM in assay [1], 0.13 nM in assay [2], 0.183 nM in assay [4] and 0.005 nM in assay [5]. Moreover, the ED50 in assay [3] was determined as 15800 nM.

Consider `CC(C)C[C@@H]1OC(=O)CCNC(=O)[C@@H](Cc2ccc(Cl)cc2)NC(=O)/C=C/C[C@@H]([C@H](C)[C@H]2O[C@@H]2c2ccccc2)OC1=O`, for which the EC50 in assay [1] was found to be 0.66 nM; in assay [2], 0.12 nM. Also, in assay [3], the ED50 came to 12500 nM.

With `COc1ccc(C[C@H]2NC(=O)/C=C/C[C@@H]([C@H](C)[C@H]3O[C@@H]3c3ccccc3)OC(=O)[C@H](CC(C)C)OC(=O)[C@H](C)CNC2=O)cc1Cl` [CRYPTOPHYCIN A], the EC50 in assay [1] was 0.018 nM; in assay [2], 0.009 nM. For the same compound, in assay [3], the ED50 is 3400 nM.
